Holding throughout (format): functional
In assay [1] the test system is Human alphaherpesvirus 2. Description: Compound was evaluated for antiviral activity against HSV-2 reported as virus rating. Put shortly: (§1)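 CPE inhibition assay in pregrown Vero cell monolayers infected with HSV-1 (strain 377) or HSV-2 (strain HF). Virus-induced cytopathogenic effect was scored quantitatively. Virus rating weighs the degree of CPE inhibition against cytotoxicity to the host cells, following a modified Ehrlich et al. method.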

Assay [2] deals with Human alphaherpesvirus 1. Description: Compound was evaluated for antiviral activity against HSV-1 reported as virus rating. The procedure, abridged: as §1
The test system of assay [3] is Human alphaherpesvirus 1. Description: Compound was evaluated for antiviral activity against HSV-1 reported as ED50 value. The following applies: read-out: ED50 (the source's name). The procedure, abridged:
as §1

Assay [4] deals with Human alphaherpesvirus 2. Description: Compound was evaluated for antiviral activity against HSV-2 reported as ED50 value. Particulars: read-out: ED50 (the source's name). The procedure, abridged:
as §1

A further assay deals with P388. In words: Compound was evaluated for growth inhibition of P-388 lymphoid leukemia cells. The following applies: Mus musculus, read-out: ED50 (the source's name). The procedure, abridged: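 P-388 mouse lymphoid leukemia cells were seeded at 4×10^5 per tube in Fischer's medium with 10% horse serum. Twofold compound dilutions were run in duplicate tubes, stoppered, and held at a 30° angle at 37 °C for 72 h without agitation, rotated twice daily. Cells were counted by hemocytometer. Percent inhibition was taken against controls, with counts corrected for the inoculum.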

Values after ≈ are worked out from the molar mass of the structure shown.

With `Nc1ncnc2c1ncn2[C@@H]1O[C@H](CO)[C@@H](O)[C@@H]1O` [VIDARABINE], the VR amounted to 1.4 in the assay on Human alphaherpesvirus 2 [1] and 2 with Human alphaherpesvirus 1 [2].

Turning to `Nc1nc(O)c2ncn(C/C=C/CO)c2n1`, the VR is 0.9 in the assay with Human alphaherpesvirus 2 [1] and 1.5 in the assay with Human alphaherpesvirus 1 [2]. For the same compound, the figures for the EC50 in the assay with Human alphaherpesvirus 1 [3] and with Human alphaherpesvirus 2 [4] were 172 µg/mL (≈ 778 µM) and 219 µg/mL (≈ 990 µM), respectively.

Consider `Nc1ncnc2c1ncn2C/C=C/CCl`, for which the EC50 with P388 came to 5 µg/mL (≈ 22.4 µM).

`Nc1nc2c(ncn2COCCO)c(=O)[nH]1` [ACYCLOVIR]: the VR in the assay with Human alphaherpesvirus 2 [1] is given as 4.8; with Human alphaherpesvirus 1 [2], 6.3. Moreover, the EC50 in the assay on Human alphaherpesvirus 1 [3] was determined as 12.3 µg/mL (≈ 54.6 µM); with Human alphaherpesvirus 2 [4], 4.8 µg/mL (≈ 21.3 µM).

Values taken from ChEMBL document CHEMBL1123936, “Synthesis and biological evaluation of acyclic neplanocin analogues” (1987).
